Source: PubChem BioAssay
ABCB6 inh 2: human ABCB6 transporter inhibition | K562-ABCB6 porphyrin accumulation, flow cytometry, 1 h; stronger effect = lower value | fluorescence ratio to DMSO, % at 10 µM | actives 0.19% (n = 360,000) | Q9NP58;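 active means fluorescence ratio to DMSO below 75%, the collection mean minus 3 SD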;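 further: signal is porphyrin accumulated inside mitochondria; 100% equals median channel fluorescence of DMSO control wells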
Target sequence (Q9NP58 whole entry, looked up): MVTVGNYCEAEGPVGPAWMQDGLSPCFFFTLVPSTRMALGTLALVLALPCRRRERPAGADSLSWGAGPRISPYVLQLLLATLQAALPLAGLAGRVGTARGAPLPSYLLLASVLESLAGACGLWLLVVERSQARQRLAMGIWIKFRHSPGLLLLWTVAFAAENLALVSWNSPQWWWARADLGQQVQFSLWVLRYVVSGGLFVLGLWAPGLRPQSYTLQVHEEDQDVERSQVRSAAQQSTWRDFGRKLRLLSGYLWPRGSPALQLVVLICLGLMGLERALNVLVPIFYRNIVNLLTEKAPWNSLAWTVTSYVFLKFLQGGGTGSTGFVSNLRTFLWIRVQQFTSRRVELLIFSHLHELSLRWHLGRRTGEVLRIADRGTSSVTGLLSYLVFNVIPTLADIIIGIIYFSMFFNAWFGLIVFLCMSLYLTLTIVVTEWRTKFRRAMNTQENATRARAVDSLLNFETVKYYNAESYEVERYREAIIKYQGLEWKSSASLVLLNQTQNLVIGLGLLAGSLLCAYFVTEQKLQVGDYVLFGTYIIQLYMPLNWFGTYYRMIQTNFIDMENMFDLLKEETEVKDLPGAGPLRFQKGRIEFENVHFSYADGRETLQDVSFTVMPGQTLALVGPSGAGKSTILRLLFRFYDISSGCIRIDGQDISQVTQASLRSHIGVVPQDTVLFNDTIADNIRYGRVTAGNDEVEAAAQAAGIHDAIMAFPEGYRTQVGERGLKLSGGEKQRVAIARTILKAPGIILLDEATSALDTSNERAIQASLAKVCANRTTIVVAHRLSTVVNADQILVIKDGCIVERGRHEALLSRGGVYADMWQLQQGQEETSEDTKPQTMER
Myeloid diff MLP: compounds promoting myeloid differentiation; AID 624256; ER-HoxA9 myeloid progenitors, lysozyme-GFP differentiation, flow cytometry; calls only at 10 µM; actives 1% (n = 360,000);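 active means normalized GFP-positive differentiation at or above the plate's own cutoff, the solvent-only control mean plus 3 SD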;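 further: cells exposed to compound for four days before flow analysis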
XiGFP reactiv: reactivates the inactive X chromosome in mouse fibroblasts; AID 743238; actives 0.055% (n = 360,000); XiGFP mouse fibroblasts, % GFP-positive cells imaging, 3 d; cells co-treated with 5-aza-dC sensitizer; scaled so ellipticine positive control = 100%; activation, % at 7.58 µM;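 active means mean normalized replicate activation at least 10% and every replicate at or above 10%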;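 further: 0% = median of on-plate neutral control wells and 100% = ellipticine 6 µM median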
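System: SV40-immortalized XiGFP fibroblast cells, line 68-5-11 / Incubation: 3-day compound exposure, then 15 min fixation at room temperature / Compound: single concentration per compound, delivered by pin transfer / Buffer or medium: DMEM plus 5-aza-dC sensitizer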
Myeloid diff CP1: myeloid differentiation induction. calls only. shares compounds with Myeloid diff MLP. AID 651706. ER-HoxA9 myeloid progenitors, GFP/Mac1 double-positive flow. actives 2% (n = 2,300);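 active means share of green or green-and-red cells above 9 and 9% in run 1 or 4 and 3% in run 2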
GFP autofluor: flagged as fluorescent in myeloid differentiation counter-screen; fluorescence response, % (no concentration beside the values); actives 7.4% (n = 2,300); ER-HoxA9 myeloid progenitors, no estrogen, GFP autofluorescence flow cytometry; vehicle wells 0%, positive control 100%; shares compounds with Myeloid diff MLP;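 active means over 5% cells positive for green fluorescent reporter, or over 2% positive for both it and APC stain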;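 further: range taken on the double positive population between DMSO and positive control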
An asterisk follows results filed as active; i = inactive; x = not tested or not shown; + = active, no number. This excerpt belongs to a sample that is enriched for hits.

SMILES	ABCB6 inh 2	Myeloid diff MLP	XiGFP reactiv	Myeloid diff CP1	GFP autofluor
CC(C)C[C@H]1CNC(=S)N1CC1CCCN1C[C@H](Cc1ccc(O)cc1)N1C[C@H](Cc2ccccc2)N(CC2CCCCC2)C1=S (stereo not given in full)	98.0	i	-0.1	x	x
COc1nc(OC)nc(N2CCCCCC2)n1	97.0	i	x	i	0.7
CCCCCCCC(=O)N/N=C/c1ccc([N+](=O)[O-])o1	117.0	i	0.0	x	x
Cc1sc(NC(=O)CSc2n[nH]c(N)n2)c(C#N)c1C	159.0	+	0.3	i	16.3*
CN1C(=O)c2cc(NC(=O)C3CCCC3)ccc2OC[C@H]2O[C@@H](CC(=O)NCCc3ccncc3)CC[C@@H]21	x	x	0.0	x	x
NNC(=O)c1ccc(COc2cccc3ccccc23)o1	92.0	+	0.0	i	0.0
CC(=NNC(N)=S)c1ccc2cc3c(cc2c1)OCO3	94.0	x	0.5	x	x
N#CC1=C(SCC(=O)c2cc3ccccc3oc2=O)NC(=O)C(C#N)C12CCCC2 (stereo not given)	105.0	i	x	i	0.0
Cc1cccc(NC(=S)N(C)C2CCCCC2)c1	91.0	i	0.2	i	0.0
O=C(NCc1cccnc1)C1CCN(C(=O)c2ccc(Cl)cc2Cl)CC1	88.0	i	x	x	x
Cc1ccc2nc(SCC(=O)Nc3cccc(S(N)(=O)=O)c3)[nH]c2c1	96.0	i	0.0	x	x
C=CCNc1nc(NCCOC)c2sc(-c3ccccc3)cc2n1	89.0	i	0.1	x	x
C[C@@H]1CN([C@H](C)CO)C(=O)c2cc(C#CC3CCCCC3)cnc2O[C@H]1CN(C)Cc1cccnc1	98.0	i	0.1	i	0.5
CCCCCCC[C@@H](C/C=C/CCC(=O)N(C)C/C(=C/Cl)C/C(=C\C(=O)N1CC(OC)=CC1=O)OC)OC	106.0	i	-0.1	x	x
C[C@H]1CN([C@@H](C)CO)C(=O)c2cc(NS(C)(=O)=O)ccc2O[C@@H]1CN(C)C(=O)NC1CCCCC1	x	x	-0.8	x	x
COc1cccc(C(=O)N2CCCC(c3nc(-c4cccs4)no3)C2)c1 (stereo not given)	89.0	i	x	x	x
Cc1ccc(S(=O)(=O)Nc2ccc3c(c2)C(=O)N([C@H](C)CO)C[C@@H](C)[C@H](CN(C)S(=O)(=O)c2cccs2)O3)cc1	x	x	-0.3	x	x
N#Cc1ccc(-c2ccc3c(c2)[C@H]2[C@H](CCN2S(=O)(=O)c2ccccc2F)[C@@H](CO)N3)cc1	x	x	0.4	x	x
COc1cccc(NC(=S)N2CCN(C(c3ccccc3)c3ccccc3)CC2)c1	104.0	i	-0.1	i	0.0
Cc1cc(NC(=O)COC(=O)C2CC(=O)N(c3ccccc3Cl)C2)no1 (stereo not given)	98.0	i	0.0	x	x
CCOC(=O)c1[nH]c2ccccc2c1NC(=O)NC(C)C	93.0	i	0.0	x	x
COc1cccc(C(=O)Nc2ccc(F)cc2F)c1	99.0	i	x	i	0.3
O=C(C[C@@H]1CC[C@H]2[C@@H](COC[C@@H](O)CN2Cc2cc(F)ccc2F)O1)N1CCc2ccccc2C1	x	x	0.0	x	x
O=[N+]([O-])c1cc([N+](=O)[O-])c2nonc2c1Nc1ccccc1O	105.0	+	0.0	i	3.7
CN1C(=S)N(c2cccnc2)C(=O)/C1=C\c1ccc(N(C)C)cc1	133.0	+	2.0	i	3.4
SMILES	ABCB6 inh 2	Myeloid diff MLP	XiGFP reactiv	Myeloid diff CP1	GFP autofluor
CCCOc1ccc2[nH]cc(C(=O)O)c(=O)c2c1	90.0	i	x	i	0.4
COc1ccc(NC(=O)Nc2ccc3c(c2)C(=O)N([C@H](C)CO)C[C@H](C)[C@@H](CN(C)C(=O)Nc2c(C)noc2C)OCCCC[C@H](C)O3)cc1	x	x	0.4	x	x
Cn1c(=N)n(CC(=O)C(C)(C)C)c2ccccc21	107.0	i	x	i	0.6
CCCNC(=O)Nc1ccc2c(c1)C(=O)N(C)C[C@H](OC)[C@H](C)CN(CC1CCCC1)[C@H](C)CO2	x	x	0.2	x	x
O=C(Cn1ncc2c(=O)oc3ccccc3c21)N1CCN(C(=O)c2ccco2)CC1	92.0	i	x	x	x
N#C/C(=C\Nc1ccc2cn[nH]c2c1)c1nc(-c2ccc(Cl)cc2)cs1	165.0	+	0.3	+	0.0
Cc1ccccc1-c1cnc2c(c1)C(=O)N([C@@H](C)CO)C[C@@H](C)[C@@H](CN(C)Cc1ccncc1)O2	x	x	-0.6	x	x
C[C@H](CO)N1C[C@H](C)[C@H](CN(C)C(=O)CC2CC2)Oc2ncc(C#Cc3cccnc3)cc2C1=O	x	x	0.0	x	x
COc1ccc(NC(=O)C2CCCC2)cc1	96.0	i	0.0	x	x
O=C(C1CCCCC1)N1C[C@@H]2[C@H](c3ccccc31)[C@@H](CO)N2C(=O)Cc1ccccn1	x	x	0.0	x	x
CCC(=O)N1C[C@@H](C)[C@@H](OC)CN(C)C(=O)c2cc(NC(=O)C3CCOCC3)ccc2OC[C@H]1C	x	x	-0.5	x	x
Oc1ccc(N2CCN(Cc3nc4ccccc4[nH]3)CC2)cc1	94.0	i	0.3	x	x
O=c1[nH]c(-c2ccc(F)cc2)nc2c1sc(=S)n2-c1ccccc1	98.0	i	0.1	x	x
Cc1ccc2nsnc2c1NC(=O)c1ccc(-c2cc(Cl)ccc2Cl)o1	103.0	i	x	x	x
CC(C)NC(=O)Nc1ccc2c(c1)C(=O)N(C)C[C@@H](C)[C@H](CN(C)C(=O)NC(C)C)O2	x	x	0.3	x	x
CC/C(=C1/C(=O)CC(C)(C)C(C(=O)OC)C1=O)N1CCCC1 (stereo not given)	x	i	x	i	0.3
Oc1ccc(Cl)cc1CNCc1ccc(F)c(F)c1	102.0	i	0.0	x	x
O=S(=O)(N[C@@H]1CC[C@H](CCn2cc(-c3cccc(F)c3)nn2)O[C@@H]1CO)c1ccc(Cl)cc1	x	x	0.0	x	x
Cn1cnc(CCNC(=O)C[C@H]2CC[C@H]3[C@@H](COC[C@@H](O)CN3C(=O)C3CC3)O2)c1	x	x	0.0	x	x
O=C(C1CC1)N1CC2(C1)[C@H](c1ccccc1)[C@@H](CO)N2C(=O)CC1CC1	x	x	0.2	x	x
COc1ccccc1NC(=O)c1cccnc1	94.0	i	x	x	x
C[C@@H]1CN([C@@H](C)CO)C(=O)c2cc(NC(=O)Nc3ccccc3)ccc2O[C@H]1CN(C)C(=O)Nc1ccccc1	x	x	-0.9	x	x
COc1ccc(NC(=O)Nc2ccc3c(c2)CC(=O)N([C@@H](C)CO)C[C@H](C)[C@H](CN(C)Cc2ccc(Cl)c(Cl)c2)O3)cc1	x	x	0.0	x	x
Cc1ccc(-n2c(=O)c3sccc3n(CC(=O)NCc3ccco3)c2=O)cc1	95.0	i	x	x	x
CCc1ccccc1NC(=S)N(Cc1ccc(OC)cc1)CC1CCC(C(=O)O)CC1 (stereo not given)	95.0	i	0.0	x	x
C[C@@H]1CN([C@H](C)CO)S(=O)(=O)c2ccc(-c3ccccc3F)cc2O[C@@H]1CN(C)C(=O)C1CC1	x	x	-0.4	x	x
CC(C)OC(=O)CN1C(=O)S/C(=C/c2ccc(N3CCCCC3)o2)C1=O	122.0	i	x	x	x
